# Results taken from ChEMBL document CHEMBL4689842, “EUbOPEN Chemogenomics Library wave 1” (2021).
# Several values for one entry are separate records, joined by “and”; a condition that tells them apart may be missing. Equal entries are not always repeated.
# Tested on: HEK-293T
# Experiment: Multiplex assay against HEK293T;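 on Population Tubulin-Different-Phenotype (%): share of the cells with healthy nuclei that show this phenotype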
# Type: toxicity, cell-based
# Conditions: human
# Method in brief: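 Hoechst33342, BioTracker Green Microtubule Cytoskeleton Dye, MitoTracker Red and Annexin V Alexa Fluor 680 were added to live cells at seeding, and imaging on a CQ1 microscope at 37°C and 5% CO2 followed compound addition. Gating by CellPathfinder machine learning separated cells into Hoechst high-intensity objects or normal cells, then normal cells into healthy, pyknosed or fragmented nuclei, then pyknosed cells into mitotic or apoptotic. Per cents of healthy-nucleus cells are reported for the tubulin, mitochondrial-mass and membrane-permeability phenotypes.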
# [1] = 12 h, 1 µM, compound concentration 1 uM, replicate 1
# [2] = 12 h, 1 µM, compound concentration 1 uM, replicate 2
# [3] = 12 h, 10 µM, compound concentration 10 uM, replicate 1
# [4] = 12 h, 10 µM, compound concentration 10 uM, replicate 2
# [5] = 24 h, 1 µM, compound concentration 1 uM, replicate 1
# [6] = 24 h, 1 µM, compound concentration 1 uM, replicate 2
# [7] = 24 h, 10 µM, compound concentration 10 uM, replicate 1
# [8] = 24 h, 10 µM, compound concentration 10 uM, replicate 2
# [9] = 48 h, 1 µM, compound concentration 1 uM, replicate 1
# [10] = 48 h, 1 µM, compound concentration 1 uM, replicate 2
# [11] = 48 h, 10 µM, compound concentration 10 uM, replicate 1
# [12] = 48 h, 10 µM, compound concentration 10 uM, replicate 2
smiles,measurement,setting,value
COc1ccccc1CN[C@H]1C2CCN(CC2)[C@H]1C(c1ccccc1)c1ccccc1 [CP-96345],Population Apoptotic (%),[1],61%
same,Population Fragmented Nuclei (%),[1],12%
same,Population Healthy Nuclei (%),[1],37%
same,Population Hoechst High Intensity Objects (%),[1],13%
same,Population Membrane Permeable-Phenotype (%),[1],0%
same,Population Mitochondria Different-Phenotype (%),[1],90%
same,Population Mitotic Cells (%),[1],38%
same,Population Normal (%),[1],86%
same,Population Pyknosed Nuclei (%),[1],50%
same,Population Tubulin-Different-Phenotype (%),[1],80%
same,Total Cell Count,[1],250
same,Population Apoptotic (%),[2],8%
same,Population Fragmented Nuclei (%),[2],3%
same,Population Healthy Nuclei (%),[2],54%
same,Population Hoechst High Intensity Objects (%),[2],3%
same,Population Membrane Permeable-Phenotype (%),[2],10%
same,Population Mitochondria Different-Phenotype (%),[2],17%
same,Population Mitotic Cells (%),[2],91%
same,Population Normal (%),[2],96%
same,Population Pyknosed Nuclei (%),[2],42%
same,Population Tubulin-Different-Phenotype (%),[2],21%
same,Total Cell Count,[2],244
same,Population Apoptotic (%),[3],79%
same,Population Fragmented Nuclei (%),[3],9%
same,Population Healthy Nuclei (%),[3],27%
same,Population Hoechst High Intensity Objects (%),[3],13%
same,Population Membrane Permeable-Phenotype (%),[3],2%
same,Population Mitochondria Different-Phenotype (%),[3],100%
same,Population Mitotic Cells (%),[3],20%
same,Population Normal (%),[3],86%
same,Population Pyknosed Nuclei (%),[3],63%
same,Population Tubulin-Different-Phenotype (%),[3],97%
same,Total Cell Count,[3],296
same,Population Apoptotic (%),[4],25%
same,Population Fragmented Nuclei (%),[4],2%
same,Population Healthy Nuclei (%),[4],36%
same,Population Hoechst High Intensity Objects (%),[4],4%
same,Population Membrane Permeable-Phenotype (%),[4],6%
same,Population Mitochondria Different-Phenotype (%),[4],77%
same,Population Mitotic Cells (%),[4],74%
same,Population Normal (%),[4],95%
same,Population Pyknosed Nuclei (%),[4],60%
same,Population Tubulin-Different-Phenotype (%),[4],74%
same,Total Cell Count,[4],179
same,Population Apoptotic (%),[5],56%
same,Population Fragmented Nuclei (%),[5],11%
same,Population Healthy Nuclei (%),[5],45%
same,Population Hoechst High Intensity Objects (%),[5],16%
same,Population Membrane Permeable-Phenotype (%),[5],6%
same,Population Mitochondria Different-Phenotype (%),[5],87%
same,Population Mitotic Cells (%),[5],43%
same,Population Normal (%),[5],83%
same,Population Pyknosed Nuclei (%),[5],43%
same,Population Tubulin-Different-Phenotype (%),[5],67%
same,Total Cell Count,[5],253
same,Population Apoptotic (%),[6],10%
same,Population Fragmented Nuclei (%),[6],2%
same,Population Healthy Nuclei (%),[6],67%
same,Population Hoechst High Intensity Objects (%),[6],3%
same,Population Membrane Permeable-Phenotype (%),[6],5%
same,Population Mitochondria Different-Phenotype (%),[6],14%
same,Population Mitotic Cells (%),[6],89%
same,Population Normal (%),[6],97%
same,Population Pyknosed Nuclei (%),[6],30%
same,Population Tubulin-Different-Phenotype (%),[6],20%
same,Total Cell Count,[6],333
same,Population Apoptotic (%),[7],81%
same,Population Fragmented Nuclei (%),[7],13%
same,Population Healthy Nuclei (%),[7],39%
same,Population Hoechst High Intensity Objects (%),[7],11%
same,Population Membrane Permeable-Phenotype (%),[7],0%
same,Population Mitochondria Different-Phenotype (%),[7],100%
same,Population Mitotic Cells (%),[7],18%
same,Population Normal (%),[7],88%
same,Population Pyknosed Nuclei (%),[7],47%
same,Population Tubulin-Different-Phenotype (%),[7],99%
same,Total Cell Count,[7],298
same,Population Apoptotic (%),[8],26%
same,Population Fragmented Nuclei (%),[8],5%
same,Population Healthy Nuclei (%),[8],44%
same,Population Hoechst High Intensity Objects (%),[8],2%
same,Population Membrane Permeable-Phenotype (%),[8],4%
same,Population Mitochondria Different-Phenotype (%),[8],75%
same,Population Mitotic Cells (%),[8],73%
same,Population Normal (%),[8],97%
same,Population Pyknosed Nuclei (%),[8],50%
same,Population Tubulin-Different-Phenotype (%),[8],72%
same,Total Cell Count,[8],218
same,Population Apoptotic (%),[9],48%
same,Population Fragmented Nuclei (%),[9],15%
same,Population Healthy Nuclei (%),[9],48%
same,Population Hoechst High Intensity Objects (%),[9],14%
same,Population Membrane Permeable-Phenotype (%),[9],4%
same,Population Mitochondria Different-Phenotype (%),[9],57%
same,Population Mitotic Cells (%),[9],51%
same,Population Normal (%),[9],85%
same,Population Pyknosed Nuclei (%),[9],36%
same,Population Tubulin-Different-Phenotype (%),[9],58%
same,Total Cell Count,[9],334
same,Population Apoptotic (%),[10],8%
same,Population Fragmented Nuclei (%),[10],3%
same,Population Healthy Nuclei (%),[10],86%
same,Population Hoechst High Intensity Objects (%),[10],2%
same,Population Membrane Permeable-Phenotype (%),[10],6%
same,Population Mitochondria Different-Phenotype (%),[10],4%
same,Population Mitotic Cells (%),[10],91%
same,Population Normal (%),[10],97%
same,Population Pyknosed Nuclei (%),[10],9%
same,Population Tubulin-Different-Phenotype (%),[10],13%
same,Total Cell Count,[10],612
same,Population Apoptotic (%),[11],79%
same,Population Fragmented Nuclei (%),[11],16%
same,Population Healthy Nuclei (%),[11],55%
same,Population Hoechst High Intensity Objects (%),[11],13%
same,Population Membrane Permeable-Phenotype (%),[11],0%
same,Population Mitochondria Different-Phenotype (%),[11],98%
same,Population Mitotic Cells (%),[11],20%
same,Population Normal (%),[11],86%
same,Population Pyknosed Nuclei (%),[11],28%
same,Population Tubulin-Different-Phenotype (%),[11],94%
same,Total Cell Count,[11],327
same,Population Apoptotic (%),[12],39%
same,Population Fragmented Nuclei (%),[12],3%
same,Population Healthy Nuclei (%),[12],71%
same,Population Hoechst High Intensity Objects (%),[12],2%
same,Population Membrane Permeable-Phenotype (%),[12],4%
same,Population Mitochondria Different-Phenotype (%),[12],39%
same,Population Mitotic Cells (%),[12],60%
same,Population Normal (%),[12],97%
same,Population Pyknosed Nuclei (%),[12],25%
same,Population Tubulin-Different-Phenotype (%),[12],63%
same,Total Cell Count,[12],330
CNC(=O)c1ccc(Nc2ncc(C(F)(F)F)c(NCc3nccnc3N(C)S(C)(=O)=O)n2)cc1 [DEFACTINIB],Population Apoptotic (%),[1],27%
same,Population Fragmented Nuclei (%),[1],14% and 16%
same,Population Healthy Nuclei (%),[1],72% and 59%
same,Population Hoechst High Intensity Objects (%),[1],11% and 18%
same,Population Membrane Permeable-Phenotype (%),[1],4% and 6%
same,Population Mitochondria Different-Phenotype (%),[1],6% and 8%
same,Population Mitotic Cells (%),[1],72% and 74%
same,Population Normal (%),[1],88% and 81%
same,Population Pyknosed Nuclei (%),[1],13% and 24%
same,Total Cell Count,[1],689 and 588
same,Population Apoptotic (%),[2],25% and 12%
same,Population Fragmented Nuclei (%),[2],9% and 3%
same,Population Healthy Nuclei (%),[2],84% and 92%
same,Population Hoechst High Intensity Objects (%),[2],3%
same,Population Membrane Permeable-Phenotype (%),[2],2% and 3%
same,Population Mitochondria Different-Phenotype (%),[2],10% and 19%
same,Population Mitotic Cells (%),[2],75% and 87%
same,Population Normal (%),[2],96%
same,Population Pyknosed Nuclei (%),[2],6% and 3%
same,Total Cell Count,[2],1140 and 1057
same,Population Apoptotic (%),[3],27%
same,Population Fragmented Nuclei (%),[3],17% and 16%
same,Population Healthy Nuclei (%),[3],62% and 66%
same,Population Hoechst High Intensity Objects (%),[3],11% and 13%
same,Population Membrane Permeable-Phenotype (%),[3],7% and 4%
same,Population Mitochondria Different-Phenotype (%),[3],12% and 5%
same,Population Mitotic Cells (%),[3],72%
same,Population Normal (%),[3],88% and 86%
same,Population Pyknosed Nuclei (%),[3],20% and 17%
same,Total Cell Count,[3],704 and 581
same,Population Fragmented Nuclei (%),[4],3% and 7%
same,Population Healthy Nuclei (%),[4],90% and 87%
same,Population Hoechst High Intensity Objects (%),[4],5% and 2%
same,Population Membrane Permeable-Phenotype (%),[4],6% and 1%
same,Population Mitochondria Different-Phenotype (%),[4],21% and 10%
same,Population Mitotic Cells (%),[4],78% and 96%
same,Population Normal (%),[4],94% and 97%
same,Population Pyknosed Nuclei (%),[4],6% and 4%
same,Total Cell Count,[4],770 and 1490
same,Population Apoptotic (%),[5],23% and 19%
same,Population Fragmented Nuclei (%),[5],15% and 17%
same,Population Healthy Nuclei (%),[5],77% and 62%
same,Population Hoechst High Intensity Objects (%),[5],6% and 14%
same,Population Membrane Permeable-Phenotype (%),[5],6%
same,Population Mitochondria Different-Phenotype (%),[5],4% and 12%
same,Population Mitotic Cells (%),[5],76% and 80%
same,Population Normal (%),[5],93% and 85%
same,Population Pyknosed Nuclei (%),[5],7% and 19%
same,Population Tubulin-Different-Phenotype (%),[5],10% and 26%
same,Total Cell Count,[5],751 and 618
same,Population Apoptotic (%),[6],14% and 11%
same,Population Healthy Nuclei (%),[6],74% and 91%
same,Population Hoechst High Intensity Objects (%),[6],3% and 5%
same,Population Membrane Permeable-Phenotype (%),[6],3%
same,Population Mitotic Cells (%),[6],85% and 88%
same,Population Normal (%),[6],96% and 94%
same,Population Pyknosed Nuclei (%),[6],3% and 2%
same,Total Cell Count,[6],1868 and 1334
same,Population Apoptotic (%),[7],33% and 18%
same,Population Fragmented Nuclei (%),[7],16% and 15%
same,Population Healthy Nuclei (%),[7],66% and 78%
same,Population Hoechst High Intensity Objects (%),[7],11% and 7%
same,Population Membrane Permeable-Phenotype (%),[7],6% and 4%
same,Population Mitotic Cells (%),[7],66% and 81%
same,Population Normal (%),[7],88% and 92%
same,Population Tubulin-Different-Phenotype (%),[7],24% and 11%
same,Total Cell Count,[7],732 and 672
same,Population Healthy Nuclei (%),[8],90% and 75%
same,Population Hoechst High Intensity Objects (%),[8],3%
same,Population Membrane Permeable-Phenotype (%),[8],8% and 3%
same,Population Mitotic Cells (%),[8],71% and 92%
same,Population Normal (%),[8],96%
same,Population Pyknosed Nuclei (%),[8],4% and 2%
same,Total Cell Count,[8],961 and 2290
